hERG rescue = shields human hERG channel from block by proarrhythmic agents | Q12809 | CHO-hERG, FluxOR thallium flux, dofetilide IC70 present | activation (rescue from dofetilide block), less the hit threshold, % at 10 µM | 0.51% of 310,000 active | AID 1511;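 active = activation above the mean of controls blocked by dofetilide plus 5 SD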;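 note: thallium influx through hERG after potassium depolarization seen as dye fluorescence rise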
KCNK3 block = human KCNK3 channel inhibition, primary screen | O14649 | CHO-KCNK3 thallium flux, FluxOR fluorescence; active compounds read low | B-score at 10 µM | 0.84% of 340,000 active | AID 602410;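 active = B-score under library mean minus 4 SD, starting fluorescence ratio at most library mean plus 5 SD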;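 note: more negative B-score means stronger inhibition of thallium flux through KCNK3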
KCNQ1 inh = inhibitors of human KCNQ1 potassium channel. CHO-K1 KCNQ1, FluxOR thallium flux fluorescence; active compounds read high. B-score at 10 µM. 1.3% of 310,000 active;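 active = compounds whose thallium flux B-score, printed positive for inhibition, exceeds three library SD while starting fluorescence stays within three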;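 note: channel opened by potassium depolarization with thallium stimulus after 20 min compound exposure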
Kir21 block = blocks the mouse Kir2.1 inward-rectifier potassium channel; HEK293-Kir2.1, FluxOR thallium flux fluorescence; active compounds read low; AID 1672; 0.85% of 310,000 active; P35561; B-score at 10 µM;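 active = fluorescence ratio B-score at or below minus 3 SD of library scores, with starting-brightness B-score within 2 SD, cut at about -4.2 in these data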;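 note: channel flux triggered by added potassium and thallium sulfate stimulus; B-score of peak minus minimum fluorescence over baseline after thallium stimulus; more negative B-score means stronger Kir2.1 block with less thallium influx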
Target sequence (P35561 whole entry, looked up): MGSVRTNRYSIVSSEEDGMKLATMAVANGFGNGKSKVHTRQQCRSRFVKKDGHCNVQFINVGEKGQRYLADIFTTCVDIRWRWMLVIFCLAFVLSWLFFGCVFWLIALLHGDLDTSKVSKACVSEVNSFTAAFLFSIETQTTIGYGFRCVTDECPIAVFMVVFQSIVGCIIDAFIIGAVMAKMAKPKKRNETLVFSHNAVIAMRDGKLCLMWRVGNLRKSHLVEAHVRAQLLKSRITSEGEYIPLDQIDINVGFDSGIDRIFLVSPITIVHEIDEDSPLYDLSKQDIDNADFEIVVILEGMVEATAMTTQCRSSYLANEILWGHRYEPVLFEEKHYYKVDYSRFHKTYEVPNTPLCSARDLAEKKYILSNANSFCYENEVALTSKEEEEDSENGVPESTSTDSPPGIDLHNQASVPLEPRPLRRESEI
KCNQ1 act = potentiators or activators of human KCNQ1 potassium channel; CHO-K1 KCNQ1, thallium flux FluxOR fluorescence; active compounds read high; B-score at 10 µM; 0.35% of 310,000 active; AID 2648;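 active = fluorescence ratio B-score, a plate-corrected score, at least three library SD, with initial intensity B-score within 5 SD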
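Assay system: CHO-K1 cells stably expressing KCNQ1. Medium: assay buffer for compound exposure, DMSO matched across wells. Timing: 37 °C overnight plating, 90-min dark dye load, 20-min compound pretreatment. Signal: kinetic FluxOR fluorescence, 10 s baseline plus 110 s post-stimulus.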
KCNK9 block = inhibitors of human KCNK9 two-pore domain potassium channel. HEK293 KCNK9, FluxOR thallium flux fluorescence; active compounds read low. B-score at 10 µM. 1.2% of 310,000 active;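 active = ratio B-score over 3 SD below the library mean, with starting fluorescence within 5 SD of its mean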;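 note: negative B-score means less thallium flux so channel inhibition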
* = called active by the depositor; i = inactive; . = not tested or not shown. Hits are enriched below; roughly 3.7% of the tested compounds scored in any of these assays.

SMILES | hERG rescue | KCNK3 block | KCNQ1 inh | Kir21 block | KCNQ1 act | KCNK9 block
O=C(CCNC(=O)c1ccccc1)Nc1ccc(S(=O)(=O)Nc2ncccn2)cc1 | . | i | . | . | . | .
COc1ccccc1/C=C(/C(=O)OCC(=O)Nc1ccccc1C)c1ccccc1 | -8 | i | 8* | -1.6 | i | -7*
CC(Oc1ccc(F)cc1)C(=O)Nc1cc(S(=O)(=O)N2CCCCC2)ccc1N1CCOCC1 (stereo unspecified) | -10 | i | i | 1.4 | i | i
Cc1nn(CCc2nn[nH]n2)c2nc(-c3ccc(C4CCCCC4)cc3)cc(C(F)(F)F)c12 | -16 | i | i | 2.5 | 50* | i
CSc1ccccc1NC(=O)CN(C)Cc1cccc(Cl)c1 | -21 | i | i | -1.6 | i | -7.2*
CSc1nc2[nH]c(=O)n(O)c(=O)c2n1Cc1ccccc1 | . | i | . | . | . | .
COc1ccc(S(=O)(=O)N2CCOCC2)cc1C(=O)NC1CCCCCC1 | . | i | . | . | . | .
Cc1cccc2c1N(C(=O)c1ccco1)C(C)(C)c1ssc(=S)c1-2 | -7 | i | i | 0.05 | i | i
N#Cc1ccccc1S(=O)(=O)N1CCNS(=O)(=O)c2ccccc21 | . | i | . | . | . | .
O=C1NC(NS(=O)(=O)c2ccccc2)(C(F)(F)F)C(=O)N1Cc1ccccc1 (stereo unspecified) | -9 | i | i | 0.54 | i | i
O=S(=O)(Nc1ccc(-n2cnnn2)cc1)c1cccc(F)c1 | . | i | . | . | . | .
Cc1nc(C(=O)N2CCCC(Nc3ccc(C)c(C)c3)C2)cs1 (stereo unspecified) | -9 | i | i | 0.13 | i | i
Clc1ccc(-c2csc(Nc3ccccc3)[n+]2Cc2ccco2)c(Cl)c1 | -20 | i | i | -3.6 | i | -7.3*
CS(=O)(=O)N(Cc1ccc(Cl)cc1)c1ccc(C(=O)N/N=C/c2cc3ccccc3nc2Cl)cc1 | -9 | i | i | -0.85 | i | -7.3*
COCCOC(=O)c1c(NC(=O)CN2c3ccccc3CC2C)sc(C(N)=O)c1C (stereo unspecified) | -5 | i | i | 0.16 | i | i
N#C/C(=C\c1cccs1)C(=O)c1ccccc1Cl | -4 | i | i | -7* | i | i
O=C(COc1ccc(Cl)cc1)NCCSCc1cccc(Cl)c1 | -1 | i | 6* | -1.6 | i | i
CCOc1ccc2nc(/N=C/c3c(C)[nH]n(-c4ccc(C)cc4)c3=O)sc2c1 | 71* | i | i | 0.74 | 40* | i
Cc1ccc(/C(O)=C/C(=O)C(=O)NC23CC4CC(CC(C4)C2)C3)cc1 | 8.5* | i | i | -0.1 | 15* | i
CC(C)c1nnc(NC(=O)CS(=O)(=O)c2ccccc2)s1 | -1 | i | i | 0.39 | i | i
Cc1cc(-c2nnc(CCC(=O)NCCc3ccccc3F)o2)no1 | -9 | i | i | 0.03 | i | i
COc1ccccc1C(=O)OCc1nc(N)nc(Nc2ccccc2C)n1 | -2 | i | i | -5.2* | i | i
CN(C)C(CNC(C(=O)Nc1ccc([N+](=O)[O-])cc1Br)c1ccccc1)c1ccccc1 (stereo unspecified) | -13 | i | 9* | 0.58 | i | i
c1ccc(CCCNc2ncnc3nc[nH]c23)cc1 | 6.0* | i | i | 1.4 | i | i
CN(/N=C/c1cc(Cl)cc(Cl)c1O)C(=S)NC(C)(C)C | -21 | i | 13* | 0 | i | i
SMILES | hERG rescue | KCNK3 block | KCNQ1 inh | Kir21 block | KCNQ1 act | KCNK9 block
C=CCn1c(=S)[nH]c2scc(-c3cccs3)c2c1=O | 41* | i | i | 0.74 | 53* | i
O=S(=O)(c1ccccc1)c1cnc(-c2ccccc2)nc1N1CCCC1 | -16 | i | i | 0.3 | i | i
Cc1nn(-c2ccccc2)c(Cl)c1C1C(C#N)=C(N)OC2=C1C(=O)CCC2 (stereo unspecified) | 5.4* | i | i | 1.3 | i | i
CCOc1ccc(CN(C)C(=O)CNC(=O)c2ccc(Br)o2)cc1OC | -3 | i | i | -0.03 | i | i
CCC(C)NC(=O)c1ccccc1NC(=O)/C(=C/c1ccc(OC)cc1)c1ccccc1 (stereo unspecified) | -14 | i | 7* | -0.01 | i | i
O=C(O)C1=C[C@@H](C2CCCCC2)C[C@@H](OCc2ccc(CO)cc2)O1 | -5 | i | i | 0.15 | i | i
Cc1ccc(NC(=O)c2cc(-c3ccccc3)nn2-c2ccccc2)c(Br)c1 | -2 | i | i | -0.51 | i | i
C=CCN1C(=O)C(Cc2ccc(C)cc2)S/C1=N/N=C/c1ccco1 (stereo unspecified) | -1 | i | i | 0.58 | i | i
CC(C)CC(C(=O)NC1CCCCC1)N(Cc1ccccc1)C(=O)c1snc(C(N)=O)c1N (stereo unspecified) | -14 | i | 6* | -2.2 | i | i
Cc1c(-c2ccn[nH]2)cc(NC(=O)c2ccc(Cl)cc2)c(=O)n1N | 5.0* | i | i | -0.25 | i | i
CCCCCOc1ccc(CSC(=N)N)cc1[N+](=O)[O-] | -13 | i | i | -8.5* | i | i
COc1ccc(Cl)cc1C(=O)CSc1nc(N)cc(N)n1 | -14 | i | i | -4.7* | i | i
COc1ccc(CC(=O)NNS(=O)(=O)c2ccc([N+](=O)[O-])cc2)cc1OC | -9 | i | i | 0.05 | i | i
Cc1ccc(C(=O)NCC(=O)OCC(=O)Nc2ccc3[nH]c(=O)[nH]c3c2)cc1 | -3 | i | i | -0.16 | i | i
C=C(C)COc1ccc(-c2n[nH]c(C)c2-c2ccc(OC)c(OC)c2)c(O)c1 | -11 | i | i | 0.52 | i | i
CCC1Oc2ccccc2N(CC(=O)NCCCN2CCC(C)CC2)C1=O (stereo unspecified) | 5.5* | i | i | -0.07 | i | i
Cc1c(CNCCC2=CCCCC2)c(C(=O)O)c(C)n1Cc1ccccc1 | 6.6* | i | i | 1.7 | i | i
CC(CCc1ccc(O)cc1)NC1C2CC3CC(C2)CC1C3 (stereo unspecified) | -4 | i | i | -3.8 | i | i
COc1ccc(S(=O)(=O)NCCSc2ccccc2)cc1OC | -13 | i | i | 0.17 | i | i
Cc1sc(-c2ccccn2)nc1OC(=O)c1cccc(Cl)c1Cl | 5.8* | i | i | 0.09 | i | i
O=C1CSC(=S)N1/N=C/c1cc(Br)ccc1O | 7.1* | . | i | 0.38 | i | i
